In data set [1] the target is Vascular endothelial growth factor receptor 2 (Homo sapiens, UniProt P35968). The data set can be described thus: Inhibition of VEGFR2 (unknown origin) using poly(Glu,Tyr)4:1 as substrate in presence of [gamma-33P]-ATP after 60 mins by scintillation counting analysis. Particulars: for pKi: read-out: Ki; call rule not given here. The procedure, abridged: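 Radiometric ATP-competition assay at 30 °C for 60 min. Kinase was 20 ng/50 µL with Poly(Glu,Tyr)4:1 substrate at 125 ng/50 µL. Buffer was 70 mM HEPES-NaOH pH 7.5 with 3 mM MgCl2, 3 mM MnCl2, 3 µM orthovanadate, 1.2 mM DTT, 50 µg/mL PEG20000 and 15 µM [γ-33P]-ATP. The stop was 2% phosphoric acid, and 33Pi incorporation was counted by scintillation. Ten concentrations from 3 nM to 100 µM gave IC50.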
Vascular endothelial growth factor receptor 2, sequence (P35968 whole entry): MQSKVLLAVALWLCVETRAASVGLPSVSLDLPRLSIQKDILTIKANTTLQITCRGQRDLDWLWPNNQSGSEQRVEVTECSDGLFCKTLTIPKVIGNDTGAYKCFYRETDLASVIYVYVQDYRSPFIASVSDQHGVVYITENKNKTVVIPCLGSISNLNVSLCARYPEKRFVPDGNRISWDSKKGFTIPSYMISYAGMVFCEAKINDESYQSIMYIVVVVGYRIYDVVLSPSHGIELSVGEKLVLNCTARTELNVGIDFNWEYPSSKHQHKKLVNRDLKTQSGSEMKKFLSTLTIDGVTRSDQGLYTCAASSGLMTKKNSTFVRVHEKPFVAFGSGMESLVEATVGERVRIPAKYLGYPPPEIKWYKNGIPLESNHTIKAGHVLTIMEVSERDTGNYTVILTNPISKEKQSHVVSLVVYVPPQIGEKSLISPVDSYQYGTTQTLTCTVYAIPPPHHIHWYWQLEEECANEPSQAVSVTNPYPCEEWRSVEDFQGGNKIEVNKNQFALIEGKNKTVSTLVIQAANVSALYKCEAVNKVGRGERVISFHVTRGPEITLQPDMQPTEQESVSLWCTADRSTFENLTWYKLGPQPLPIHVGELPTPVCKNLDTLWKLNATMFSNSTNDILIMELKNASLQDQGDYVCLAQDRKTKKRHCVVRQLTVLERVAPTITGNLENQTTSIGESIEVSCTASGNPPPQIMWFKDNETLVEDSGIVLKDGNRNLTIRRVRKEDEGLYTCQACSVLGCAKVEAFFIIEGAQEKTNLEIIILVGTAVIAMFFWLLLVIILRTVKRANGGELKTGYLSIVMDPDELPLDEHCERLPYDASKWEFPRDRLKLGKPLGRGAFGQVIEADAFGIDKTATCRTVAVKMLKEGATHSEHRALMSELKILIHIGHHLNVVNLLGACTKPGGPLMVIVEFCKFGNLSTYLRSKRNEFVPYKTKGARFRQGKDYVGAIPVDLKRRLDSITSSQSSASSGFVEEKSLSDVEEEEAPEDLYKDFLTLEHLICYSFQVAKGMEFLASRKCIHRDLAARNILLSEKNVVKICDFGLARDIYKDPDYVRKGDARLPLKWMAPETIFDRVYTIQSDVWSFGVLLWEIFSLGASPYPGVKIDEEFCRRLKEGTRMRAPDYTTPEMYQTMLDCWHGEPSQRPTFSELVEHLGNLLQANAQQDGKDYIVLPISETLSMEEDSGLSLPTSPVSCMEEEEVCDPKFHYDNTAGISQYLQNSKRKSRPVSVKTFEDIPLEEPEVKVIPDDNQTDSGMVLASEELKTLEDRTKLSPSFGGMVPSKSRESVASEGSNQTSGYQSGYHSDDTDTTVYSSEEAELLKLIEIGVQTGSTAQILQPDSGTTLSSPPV

In data set [2] the target is Epidermal growth factor receptor (Homo sapiens, UniProt P00533). Kind of data set: Inhibition of EGFR (unknown origin) using poly(Glu,Tyr)4:1 as substrate in presence of [gamma-33P]-ATP after 60 mins by scintillation counting analysis.
Epidermal growth factor receptor, sequence (P00533 whole entry): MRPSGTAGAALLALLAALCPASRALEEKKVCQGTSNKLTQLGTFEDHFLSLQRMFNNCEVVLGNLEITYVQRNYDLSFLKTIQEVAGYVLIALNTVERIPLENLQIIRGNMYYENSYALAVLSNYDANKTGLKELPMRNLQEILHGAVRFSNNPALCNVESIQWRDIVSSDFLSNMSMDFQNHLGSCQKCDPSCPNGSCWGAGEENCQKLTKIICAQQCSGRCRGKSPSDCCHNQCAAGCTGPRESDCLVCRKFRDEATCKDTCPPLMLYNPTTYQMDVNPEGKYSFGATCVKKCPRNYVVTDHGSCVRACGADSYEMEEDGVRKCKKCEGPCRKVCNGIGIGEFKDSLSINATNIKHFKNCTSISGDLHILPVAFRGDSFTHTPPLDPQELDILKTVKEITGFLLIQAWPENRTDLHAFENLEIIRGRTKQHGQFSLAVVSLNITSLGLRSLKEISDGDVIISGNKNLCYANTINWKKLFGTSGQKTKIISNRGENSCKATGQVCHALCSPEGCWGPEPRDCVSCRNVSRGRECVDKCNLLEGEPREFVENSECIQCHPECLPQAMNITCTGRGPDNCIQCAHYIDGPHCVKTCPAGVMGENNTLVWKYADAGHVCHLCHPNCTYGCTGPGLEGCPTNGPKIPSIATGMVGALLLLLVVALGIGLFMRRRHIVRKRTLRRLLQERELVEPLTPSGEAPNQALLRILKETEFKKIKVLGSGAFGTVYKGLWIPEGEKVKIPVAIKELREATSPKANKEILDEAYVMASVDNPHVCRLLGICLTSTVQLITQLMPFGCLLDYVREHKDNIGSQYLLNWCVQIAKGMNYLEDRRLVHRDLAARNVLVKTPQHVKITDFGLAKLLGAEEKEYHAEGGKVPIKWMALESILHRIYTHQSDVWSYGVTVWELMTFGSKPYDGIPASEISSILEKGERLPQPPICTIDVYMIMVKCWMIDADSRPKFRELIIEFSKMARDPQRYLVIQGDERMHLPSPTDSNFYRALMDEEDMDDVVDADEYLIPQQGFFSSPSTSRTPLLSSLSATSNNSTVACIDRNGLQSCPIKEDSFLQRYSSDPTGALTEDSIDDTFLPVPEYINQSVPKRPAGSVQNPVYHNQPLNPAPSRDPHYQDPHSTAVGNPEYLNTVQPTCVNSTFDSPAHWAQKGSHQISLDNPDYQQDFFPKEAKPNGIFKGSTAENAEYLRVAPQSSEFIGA
Another data set has as its system BT-549. Kind of data set: Growth inhibition of human BT549 cells at 10 uM after 48 hrs by sulforhodamine assay relative to control. In kind it is functional. Particulars: BT-549, 48 h, read-out: GI. In a few lines: (§1)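 Tested at a single 10 µM concentration in the NCI tumour cell panel screen. Growth inhibition was read by sulforhodamine B staining.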
A further data set has as its system MDA-MB-231. The data set can be described thus: Growth inhibition of human MDA-MB-231 cells at 10 uM after 48 hrs by sulforhodamine assay relative to control. Particulars: MDA-MB-231, 48 h, read-out: GI. In kind it is functional. The procedure, abridged:
as §1

The next data set deals with HOP-62. Kind of data set: Growth inhibition of human HOP62 cells at 10 uM after 48 hrs by sulforhodamine assay relative to control. Particulars: HOP-62, 48 h, read-out: GI. In kind it is functional. The procedure, abridged:
as §1

Another data set relates to HOP-92. Kind of data set: Growth inhibition of human HOP92 cells at 10 uM after 48 hrs by sulforhodamine assay relative to control. In kind it is functional. To be noted: HOP-92, 48 h, read-out: GI. The procedure, abridged: as §1
A further data set concerns Hs-578T. The data set can be described thus: Growth inhibition of human Hs578T cells at 10 uM after 48 hrs by sulforhodamine assay relative to control. In kind it is functional. To be noted: read-out: GI. In a few lines:
as §1

The next data set deals with MDA-MB-468. Kind of data set: Growth inhibition of human MDA-MB-468 cells at 10 uM after 48 hrs by sulforhodamine assay relative to control. Particulars: MDA-MB-468, 48 h, read-out: GI. In kind it is functional. The procedure, abridged:
as §1

The next data set deals with NCI-H460. Kind of data set: Growth inhibition of human NCI-H460 cells at 10 uM after 48 hrs by sulforhodamine assay relative to control. In kind it is functional. Particulars: NCI-H460, 48 h, read-out: GI. The procedure, abridged:
as §1

In data set [3] the target is Protein kinase C alpha type (Homo sapiens, UniProt P17252). The data set can be described thus: Inhibition of PKC alpha (unknown origin). In a few lines:
(§2)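 ATP-competition kinase assay run at several inhibitor concentrations. Reduced phosphorylation of the kinase substrate was measured by scintillation counting, and IC50 values were derived.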

The next data set concerns the target Wee1-like protein kinase (Homo sapiens, UniProt P30291). Kind of data set: Inhibition of Wee1 (unknown origin). In a few lines: as §2
Data set [4] concerns the target Interleukin-1 receptor-associated kinase 1 (Homo sapiens, UniProt P51617). The data set can be described thus: Inhibition of IRAK (unknown origin). The procedure, abridged: as §2
The target in data set [5] is Mitogen-activated protein kinase kinase kinase 2 (Homo sapiens, UniProt Q9Y2U5). Kind of data set: Inhibition of MEKK2 (unknown origin). The procedure, abridged: as §2
The nature of data set [6]: Solubility of the compound in pH 7.5 HEPES-NaOH buffer at > 100 uM. In kind it is physicochemical.
Data set [7] has as its target Casein kinase I isoform alpha (Homo sapiens, UniProt P48729). The data set can be described thus: Inhibition of CK1 alpha (unknown origin). In a few lines: as §2
For data set [8], the target named is Mitogen-activated protein kinase kinase kinase 21 (Homo sapiens, UniProt Q5TCX8). Kind of data set: Inhibition of MLK4 (unknown origin). The procedure, abridged:
as §2

The target in data set [9] is Death-associated protein kinase 1 (Homo sapiens, UniProt P53355). The data set can be described thus: Inhibition of DAPK1 (unknown origin). The procedure, abridged:
as §2

In data set [10] the target is Tyrosine-protein kinase JAK2 (Homo sapiens, UniProt O60674). The data set can be described thus: Inhibition of JAK2 (unknown origin). In a few lines:
as §2

Data set [11] deals with Tyrosine-protein kinase ABL1 (Homo sapiens, UniProt P00519). Kind of data set: Inhibition of c-Abl (unknown origin). The procedure, abridged: as §2
For another data set, the target named is Myotonin-protein kinase (Homo sapiens, UniProt Q09013). The data set can be described thus: Inhibition of DMPK (unknown origin). The procedure, abridged:
as §2

For data set [12], the target named is Serine/threonine-protein kinase MARK1 (Homo sapiens, UniProt Q9P0L2). The data set can be described thus: Inhibition of MARK1 (unknown origin). In a few lines:
as §2

Data set [13] concerns the target Dual specificity mitogen-activated protein kinase kinase 1 (Homo sapiens, UniProt Q02750). The data set can be described thus: Inhibition of MEK1 (unknown origin). The procedure, abridged: as §2
Data set [14] has as its target Activin receptor type-1-like (Homo sapiens, UniProt P37023). The data set can be described thus: Inhibition of ALK1 (unknown origin). In a few lines: as §2

The values below come from ChEMBL document CHEMBL4020756, “Discovery of novel substituted benzo-anellated 4-benzylamino pyrrolopyrimidines as dual EGFR and VEGFR2 inhibitors” (Bioorg Med Chem Lett, 2017).

SMILES strings stand for the structures. pIC50, pKi: −log10 of the molar value.

Myotonin-protein kinase, sequence (Q09013 whole entry): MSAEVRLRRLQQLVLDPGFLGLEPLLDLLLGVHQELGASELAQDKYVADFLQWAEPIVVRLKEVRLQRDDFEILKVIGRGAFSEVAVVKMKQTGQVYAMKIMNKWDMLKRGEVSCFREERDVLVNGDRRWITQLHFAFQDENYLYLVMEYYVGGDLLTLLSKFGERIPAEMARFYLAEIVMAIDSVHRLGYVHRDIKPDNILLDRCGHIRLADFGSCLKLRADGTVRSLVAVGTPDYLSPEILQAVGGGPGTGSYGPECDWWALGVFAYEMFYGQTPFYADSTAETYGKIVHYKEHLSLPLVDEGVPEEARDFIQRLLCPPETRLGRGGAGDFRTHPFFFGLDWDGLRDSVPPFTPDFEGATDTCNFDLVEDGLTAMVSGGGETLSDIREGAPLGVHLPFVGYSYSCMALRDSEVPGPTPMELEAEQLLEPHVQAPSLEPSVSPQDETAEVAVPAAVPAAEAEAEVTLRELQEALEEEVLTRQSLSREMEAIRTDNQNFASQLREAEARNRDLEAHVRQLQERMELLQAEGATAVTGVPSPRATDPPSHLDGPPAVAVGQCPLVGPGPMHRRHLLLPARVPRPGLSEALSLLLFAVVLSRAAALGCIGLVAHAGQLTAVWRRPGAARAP
Dual specificity mitogen-activated protein kinase kinase 1, sequence (Q02750 whole entry): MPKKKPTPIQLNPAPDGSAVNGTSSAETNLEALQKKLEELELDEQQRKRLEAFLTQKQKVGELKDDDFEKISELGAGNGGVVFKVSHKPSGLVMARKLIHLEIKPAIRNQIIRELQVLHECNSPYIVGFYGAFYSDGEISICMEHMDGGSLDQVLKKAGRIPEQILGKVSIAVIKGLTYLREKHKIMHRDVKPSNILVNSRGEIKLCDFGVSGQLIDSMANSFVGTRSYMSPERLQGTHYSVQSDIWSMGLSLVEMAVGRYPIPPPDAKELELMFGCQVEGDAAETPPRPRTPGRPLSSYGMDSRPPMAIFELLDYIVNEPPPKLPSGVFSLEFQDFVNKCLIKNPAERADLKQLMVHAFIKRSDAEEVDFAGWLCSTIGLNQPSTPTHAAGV
Activin receptor type-1-like, sequence (P37023 whole entry): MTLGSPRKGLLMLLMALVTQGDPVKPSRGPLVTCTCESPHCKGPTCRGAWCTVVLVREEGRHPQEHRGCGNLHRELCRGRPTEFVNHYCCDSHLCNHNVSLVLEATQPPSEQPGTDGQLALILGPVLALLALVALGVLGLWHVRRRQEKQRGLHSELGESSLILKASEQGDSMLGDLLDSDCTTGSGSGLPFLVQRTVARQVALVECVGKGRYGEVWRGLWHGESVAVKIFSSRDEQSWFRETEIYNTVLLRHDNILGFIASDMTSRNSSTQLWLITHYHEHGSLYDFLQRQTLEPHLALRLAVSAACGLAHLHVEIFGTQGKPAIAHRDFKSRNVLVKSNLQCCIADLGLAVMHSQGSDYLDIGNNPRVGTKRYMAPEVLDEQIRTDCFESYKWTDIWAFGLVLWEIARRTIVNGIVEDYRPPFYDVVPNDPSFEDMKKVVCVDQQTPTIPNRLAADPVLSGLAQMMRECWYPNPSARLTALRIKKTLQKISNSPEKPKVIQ
Casein kinase I isoform alpha, sequence (P48729 whole entry, canonical isoform): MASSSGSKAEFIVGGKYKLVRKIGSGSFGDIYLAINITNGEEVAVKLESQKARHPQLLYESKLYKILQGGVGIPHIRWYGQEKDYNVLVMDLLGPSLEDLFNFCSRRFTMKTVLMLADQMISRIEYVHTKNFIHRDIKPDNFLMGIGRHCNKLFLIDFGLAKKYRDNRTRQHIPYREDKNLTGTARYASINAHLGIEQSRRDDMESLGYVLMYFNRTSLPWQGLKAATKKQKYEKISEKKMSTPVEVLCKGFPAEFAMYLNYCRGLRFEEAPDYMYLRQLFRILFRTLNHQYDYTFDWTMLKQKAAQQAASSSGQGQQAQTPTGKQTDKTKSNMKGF
Wee1-like protein kinase, sequence (P30291 whole entry): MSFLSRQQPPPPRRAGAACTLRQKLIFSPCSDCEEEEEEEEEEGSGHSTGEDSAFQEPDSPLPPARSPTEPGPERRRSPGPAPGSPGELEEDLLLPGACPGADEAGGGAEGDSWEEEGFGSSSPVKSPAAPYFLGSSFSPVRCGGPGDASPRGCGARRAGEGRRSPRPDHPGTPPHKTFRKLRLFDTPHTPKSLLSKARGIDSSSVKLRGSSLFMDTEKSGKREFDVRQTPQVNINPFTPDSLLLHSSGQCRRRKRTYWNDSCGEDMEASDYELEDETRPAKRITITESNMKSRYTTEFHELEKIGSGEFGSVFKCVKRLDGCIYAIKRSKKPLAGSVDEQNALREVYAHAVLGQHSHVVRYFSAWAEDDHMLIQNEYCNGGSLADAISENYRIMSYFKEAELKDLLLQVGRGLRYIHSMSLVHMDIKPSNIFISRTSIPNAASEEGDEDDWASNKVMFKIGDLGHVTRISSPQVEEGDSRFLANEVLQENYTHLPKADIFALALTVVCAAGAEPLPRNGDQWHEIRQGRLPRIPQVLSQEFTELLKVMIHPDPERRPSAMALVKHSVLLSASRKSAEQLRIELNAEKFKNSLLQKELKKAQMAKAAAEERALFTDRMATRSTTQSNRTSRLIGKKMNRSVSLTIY

As for `Nc1nc(NCc2ccccc2)c2c(n1)[nH]c1ccc(O)cc12`, the pKi – broadly, the Ki on a negative log10 scale, so that one unit is a factor of ten – in data set [1] was 5.56; in [2] it was 6.15.

`Nc1nc(NCCc2ccccc2)c2c(n1)[nH]c1ccc(O)cc12`: the pKi in [1] was 5.35; in [2], 6.19.

As for `Nc1nc(NCc2ccc(Cl)cc2)c2c(n1)[nH]c1ccc(O)cc12`, the inhibition of growth at 10 µM turned out to be 24% in the data set on BT-549; 65% with MDA-MB-231; 31% with HOP-62; 57% in the data set with HOP-92; 33% in the data set on Hs-578T; 71% in the data set on MDA-MB-468. Also, the inhibition of growth at 10 µM with NCI-H460 was determined as 25%. For the same molecule, the negative-log Ki (pKi) in data set [1] is 5.49; in data set [2], 7.10.

In the case of `COc1ccc(CNc2nc(N)nc3[nH]c4ccc(O)cc4c23)cc1OC`, the negative-log Ki (pKi) in data set [1] is 4.96; in data set [2], 5.43.

With `Nc1nc(NCc2ccccc2)c2c(n1)[nH]c1cc(Br)c(O)cc12`, in data set [1], the Ki entry is listed as “Not Active”. For the same molecule, the negative logarithm of the Ki (pKi) in [2] was 6.43.

Take `Nc1nc(NCc2cccc(Cl)c2)c2c(n1)[nH]c1ccc(O)cc12`: the negative logarithm of the Ki (pKi) in [2] is 6.54.

As to `COc1ccc(CNc2nc(N)nc3[nH]c4cc(C)c(O)cc4c23)cc1`, the pKi in data set [2] was 5.23.

As to `COc1cc2[nH]c3nc(N)nc(NCc4ccccc4)c3c2cc1O`, the pKi is 4.87 in [1] and 6.21 in [2].

With `Cc1ccc(CNc2nc(N)nc3[nH]c4ccc(O)cc4c23)cc1`, the pKi was 5.49 in data set [1] and 7.05 in data set [2].

On to `Cc1cc2[nH]c3nc(N)nc(NCc4ccc(Cl)cc4)c3c2cc1O`, for which the Ki entry in [1] is “Not Active”. In data set [2], the negative logarithm of the Ki (pKi) was 6.96.

`Cc1cc2[nH]c3nc(N)nc(NCc4cccc(Cl)c4)c3c2cc1O`: the pKi in data set [2] was 6.05.

Take `COc1cccc(CNc2nc(N)nc3[nH]c4ccc(O)cc4c23)c1`: the pKi in data set [1] was 5.40; in data set [2] it was 5.90.

`C[C@@H](Nc1nc(N)nc2[nH]c3ccc(O)cc3c12)c1ccccc1`: the figures for the negative logarithm of the Ki (pKi) in data set [1] and in data set [2] were 5.71 and 6.04, respectively.

With `Nc1nc(NCc2ccccc2)c2c(n1)[nH]c1cc(Cl)c(O)cc12`, the inhibition of growth at 10 µM stood at 21% in the data set on BT-549; 34% with MDA-MB-231; 20% with HOP-62; 19% with HOP-92; 16% in the data set on Hs-578T; 28% in the data set with MDA-MB-468. In addition, the inhibition of growth at 10 µM in the data set on NCI-H460 worked out at 5%. Besides, the Ki result in data set [1] was “Not Active”. In addition, the negative-log Ki (pKi) in [2] was 6.57.

Regarding `COc1ccccc1CNc1nc(N)nc2[nH]c3cc(C)c(O)cc3c12`, the figures for the pKi in data set [1] and in [2] were 5.14 and 5.39, respectively.

For the molecule `Cc1cc2[nH]c3nc(N)nc(NCc4ccccc4)c3c2cc1O`, the negative logarithm of the Ki (pKi) in data set [1] was 5.32; in [2], 6.19.

Take `Cc1ccc(CNc2nc(N)nc3[nH]c4cc(C)c(O)cc4c23)cc1`: the negative-log IC50 (pIC50) (in [3]; against Wee1-like protein kinase; in [4]; in data set [5]; in data set [7]; in data set [8]) was under 4.00 each time. For the same molecule, the pIC50 (in [9]; in data set [10]; in data set [11]; on Myotonin-protein kinase; in [12]; in data set [13]) was under 4.00 in each case. Further, in data set [14], the pIC50 – broadly, the negative decadic logarithm of the IC50, by convention in mol/L – is under 4.00. The solubility entry in data set [6] is “Soluble”. Moreover, the Ki entry in data set [1] is recorded as “Not Active”. In addition, the negative logarithm of the Ki (pKi) in data set [2] was 5.25.

Turning to `C[C@H](Nc1nc(N)nc2[nH]c3ccc(O)cc3c12)c1ccccc1`, the pKi in [1] is 5.38; in [2], 6.28.

As to `COc1ccc(CNc2nc(N)nc3[nH]c4ccc(O)cc4c23)cc1`, the negative logarithm of the Ki (pKi) in [2] is 6.92.

With `COc1ccccc1CNc1nc(N)nc2[nH]c3ccc(O)cc3c12`, the inhibition of growth at 10 µM in the data set with BT-549 turned out to be 37%; in the data set on MDA-MB-231, 73%; in the data set with HOP-62, 63%; in the data set on HOP-92, 66%; with Hs-578T it was 41%; with MDA-MB-468, 55%. The inhibition of growth at 10 µM in the data set with NCI-H460 worked out at 82%. For the same molecule, the figures for the negative logarithm of the Ki (pKi) in data set [1] and in data set [2] were 6.07 and 5.73, respectively.
